Results on four compounds are retold here after ChEMBL document CHEMBL3244044, “Synthesis and antitumor activity of halogen-substituted 4-(3,3-dimethyl-1-triazeno)quinolines” (J Med Chem, 1978).

Data set [1] has as its system Mus musculus. Briefly: Toxicity in mouse P388 cells allografted mouse at 30 mg/kg, ip qd for 9 days. Format: organism-based. The conditions noted are these: in vivo, 216 h. Also noted: dose 30 mg/kg, route intraperitoneal. A digest of the protocol: (§1)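 NCI protocol. Groups of five to ten mice were inoculated intraperitoneally with about 10^6 tumor cells. Drug was given ip once daily for 9 consecutive days, starting 24 h after tumor implantation, over a range of dose levels. Toxicity was read as the average body weight change at the end of drug treatment.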

The subject of data set [2] is Mus musculus. Briefly: Toxicity in mouse P388 cells allografted mouse at 40 mg/kg, ip qd for 9 days. The following applies: in vivo, 216 h. More on the design: dose 40 mg/kg, route intraperitoneal. It counts as organism-based. A digest of the protocol: as §1
The test system of data set [3] is Mus musculus. Briefly: Toxicity in mouse L1210 cells allografted mouse at 20 mg/kg, ip qd for 9 days. Format: organism-based. More on the design: dose 20 mg/kg, route intraperitoneal. The conditions noted are these: in vivo, 216 h. A digest of the protocol:
(§2)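 Groups of five to ten mice were inoculated ip with about 10^6 L1210 cells and dosed once daily for 9 consecutive days beginning 24 h post-implantation. Toxicity was taken as the average body weight change at the end of drug treatment.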

Data set [4] concerns P388. Briefly: Antitumor activity against mouse P388 cells allografted mouse assessed as host survival at 30 mg/kg, ip qd for 9 days relative to control. It counts as functional. The following applies: route intraperitoneal. In a few lines: (§3)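 NCI protocol: groups of five to ten mice inoculated ip with approximately 10^6 P-388 or L1210 cells. Drug given over a range of dose levels starting 24 h after implantation, once daily for 9 consecutive days. Survival expressed as %T/C = (average survival of treated)/(average survival of control) × 100.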

Data set [5] concerns Mus musculus. Briefly: Toxicity in mouse L1210 cells allografted mouse at 30 mg/kg, ip qd for 9 days. The following applies: in vivo, 216 h. Also noted: dose 30 mg/kg, route intraperitoneal. It counts as organism-based. A digest of the protocol:
as §2

The subject of data set [6] is L1210. Briefly: Antitumor activity against mouse L1210 cells allografted mouse assessed as host survival at 20 mg/kg, ip qd for 9 days relative to control. Format: functional. The following applies: route intraperitoneal. In a few lines: as §3
In data set [7] the test system is L1210. Briefly: Antitumor activity against mouse L1210 cells allografted mouse assessed as host survival at 30 mg/kg, ip qd for 9 days relative to control. It counts as functional. The conditions noted are these: route intraperitoneal. A digest of the protocol:
as §3

Data set [8] in a line: Binding affinity to synthetic melanin at 5.8 mg/100 mL after 15 mins by UV-spectroscopic analysis. Format: physicochemical. The conditions noted are these: 0.25 h. A digest of the protocol:
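Synthetic melanin was made from DL-Dopa with tyrosinase in 0.1 M phosphate pH 6.6 at 37 °C for 4 h. Melanin suspension (1.1 mg dry weight) was mixed with phosphate buffer (0.05 M, pH 6.4, 5% Me2SO), water, and 1 mL of drug solution (5.8 mg/100 mL). The mixture was shaken 15 min at room temperature and filtered. Unbound drug in the filtrate was measured by UV against a drug-free blank.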

The subject of data set [9] is P388. Briefly: Antitumor activity against mouse P388 cells allografted mouse assessed as host survival at 40 mg/kg, ip qd for 9 days relative to control. It counts as functional. The following applies: route intraperitoneal. In a few lines:
as §3

The test system of data set [10] is B16. Briefly: Antitumor activity against mouse B16 cells allografted mouse assessed as host survival at 50 mg/kg, ip qd for 9 days relative to control. It counts as functional. The conditions noted are these: route intraperitoneal. A digest of the protocol:
(§4)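 B16 melanoma-bearing mice given drug ip once daily for 9 days, starting 24 h after tumor implantation. Read-out is average survival in days, expressed as %T/C = (average survival of treated mice)/(average survival of control mice) × 100.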

In data set [11] the test system is P388. Briefly: Antitumor activity against mouse P388 cells allografted mouse assessed as host survival at 20 mg/kg, ip qd for 9 days relative to control. Format: functional. The conditions noted are these: route intraperitoneal. In a few lines: as §3
Data set [12] relates to Mus musculus. Briefly: Toxicity in mouse B16 cells allografted mouse at 50 mg/kg, ip qd for 9 days. It counts as organism-based. More on the design: dose 50 mg/kg, route intraperitoneal. The conditions noted are these: in vivo, 216 h. A digest of the protocol:
(§5)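 Mice bearing B16 melanoma, dosed ip once daily for 9 days from 24 h after tumor implantation. Toxicity is recorded as the average body weight change at the end of drug treatment.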

Data set [13] has as its system Mus musculus. Briefly: Toxicity in mouse L1210 cells allografted mouse at 40 mg/kg, ip qd for 9 days. Format: organism-based. More on the design: dose 40 mg/kg, route intraperitoneal. The following applies: in vivo, 216 h. In a few lines: as §2
For data set [14], the system named is Mus musculus. Briefly: Toxicity in mouse B16 cells allografted mouse at 30 mg/kg, ip qd for 9 days. Format: organism-based. More on the design: dose 30 mg/kg, route intraperitoneal. The conditions noted are these: in vivo, 216 h. In a few lines: as §5
Data set [15] concerns L1210. Briefly: Antitumor activity against mouse L1210 cells allografted mouse assessed as host survival at 40 mg/kg, ip qd for 9 days relative to control. Format: functional. The following applies: route intraperitoneal. In a few lines: as §3
Data set [16] deals with Mus musculus. Briefly: Toxicity in mouse B16 cells allografted mouse at 18 mg/kg, ip qd for 9 days. Format: organism-based. The following applies: in vivo, 216 h. Also noted: dose 18 mg/kg, route intraperitoneal. A digest of the protocol: as §5
Data set [17] deals with B16. Briefly: Antitumor activity against mouse B16 cells allografted mouse assessed as host survival at 30 mg/kg, ip qd for 9 days relative to control. Format: functional. The conditions noted are these: route intraperitoneal. A digest of the protocol: as §4
In data set [18] the test system is B16. Briefly: Antitumor activity against mouse B16 cells allografted mouse assessed as host survival at 18 mg/kg, ip qd for 9 days relative to control. It counts as functional. The conditions noted are these: route intraperitoneal. In a few lines: as §4
The subject of data set [19] is Mus musculus. Briefly: Toxicity in mouse P388 cells allografted mouse at 20 mg/kg, ip qd for 9 days. It counts as organism-based. The conditions noted are these: in vivo, 216 h. More on the design: dose 20 mg/kg, route intraperitoneal. A digest of the protocol:
as §1

The test system of data set [20] is P388. Briefly: Antitumor activity against mouse P388 cells allografted mouse assessed as host survival at 50 mg/kg, ip qd for 9 days relative to control. Format: functional. The following applies: route intraperitoneal. In a few lines:
as §3

In data set [21] the test system is Mus musculus. Briefly: Toxicity in mouse P388 cells allografted mouse at 50 mg/kg, ip qd for 9 days. Format: organism-based. More on the design: dose 50 mg/kg, route intraperitoneal. The following applies: in vivo, 216 h. In a few lines: as §1
Data set [22] relates to Mus musculus. Briefly: Toxicity in mouse P388 cells allografted mouse at 10 mg/kg, ip qd for 9 days. More on the design: dose 10 mg/kg, route intraperitoneal. The conditions noted are these: in vivo, 216 h. It counts as organism-based. A digest of the protocol: as §1
The test system of data set [23] is P388. Briefly: Antitumor activity against mouse P388 cells allografted mouse assessed as host survival at 10 mg/kg, ip qd for 9 days relative to control. Format: functional. The conditions noted are these: route intraperitoneal. In a few lines: as §3

Structures are written as SMILES.

What is called T/C is the result in the treated group divided by that in the control group, in per cent. Regarding `CN(C)/N=N\c1ccnc2cc(Cl)ccc12`, the Activity was -16.3% in data set [1]; -22.6% in data set [2]; 5.1% in data set [3]; -1% in [5]; 48% in data set [8]. Moreover, the T/C in data set [4] was determined as 137%; in data set [6] it was 154%; in [7] it was 152%; in data set [9], 119%.
With `CN(C)/N=N\c1ccnc2c(Cl)cccc12`, the Activity is -15% in data set [1]; -3.9% in data set [12]; -4.9% in data set [13]; 0% in [5]; -2.9% in data set [14]; -0.3% in data set [16]. Moreover, the figures for the Activity in data set [19] and in data set [8] were -2.1% and 56.4%, respectively. Besides, the values for the Survival in [10], in [17] and in [18] were 20.8 days, 21.3 days and 21.6 days, respectively. The T/C in data set [10] was 99%; in [11], 172%; in [4], 167%; in data set [15] it was 155%; in [17], 101%; in data set [18] it was 103%. The T/C in [7] came to 165%.
Turning to `CN(C)/N=N\c1ccnc2cc(Br)ccc12`, the Activity is -2.4% in data set [1]; -8.9% in data set [2]; -2.8% in data set [13]; 10% in data set [5]; 57.3% in data set [8]; -15.1% in data set [21]. The T/C in data set [4] is reported as 133%; in [15] it was 141%; in data set [20], 125%; in data set [7], 129%; in data set [9], 133%.
Consider `CN(C)/N=N\c1ccnc2ccc(Cl)cc12`, for which the Activity is recorded as -12.9% in data set [1]; 1% in data set [3]; -10% in data set [5]; -3.1% in [22]; 0.8% in [19]; 41% in [8]. In addition, the T/C is recorded as 139% in data set [11]; 137% in [4]; 129% in data set [23]; 146% in data set [6]; 156% in data set [7].
